Screening data deposited in PubChem BioAssay by several laboratories.
The full list was thinned out, with hits kept by preference.
AP ELISA ortho = orthogonal test for alternative complement pathway inhibitors | Human serum alternative complement pathway, LPS-coated ELISA, C3 deposition; tested in compound mixtures | inhibition, % at 5 µM | 62,000 tested, 0.08% active;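 active = inhibition above 30% in each of the two pooled mixtures holding the compound, so the lower value exceeds 30%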
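Assay system: Human serum alternative complement pathway, C3 deposition on LPS-coated wells | Incubation: 1 h serum-compound exposure at 37 °C | Doses: 5 µM per compound in ten-compound mixtures | Read-out: Percent inhibition | Technique: ELISA with HRP anti-human C3 antibody, TMB substrate, absorbance 450 nm | Replication: Two pool placements per compound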
WNV protease inh = WNV NS2B-NS3 proteinase inhibition. z-score (test concentration not listed). WNV NS2B-NS3 protease, fluorogenic substrate Ex360/Em465; stronger effect = lower value. AID 577. P06935. 65,000 tested, 0.18% active; in the data active = z-score below about -3
Target sequence (P06935 1371-1501 limits assumed): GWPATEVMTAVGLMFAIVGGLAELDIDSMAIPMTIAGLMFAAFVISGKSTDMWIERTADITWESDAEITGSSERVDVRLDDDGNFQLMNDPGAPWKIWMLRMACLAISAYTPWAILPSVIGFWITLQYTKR
Target sequence (P06935 1502-1679 limits assumed): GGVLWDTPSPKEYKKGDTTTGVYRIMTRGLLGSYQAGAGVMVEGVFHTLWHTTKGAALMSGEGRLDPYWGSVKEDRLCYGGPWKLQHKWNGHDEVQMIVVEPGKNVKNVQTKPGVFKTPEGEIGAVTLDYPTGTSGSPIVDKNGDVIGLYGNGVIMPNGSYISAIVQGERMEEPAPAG
D1 mod = allosteric modulators of human D1 dopamine receptor; HEK293 D1, CRE-luciferase, dopamine EC30 potentiation; actives deviate in either direction; 58,000 tested, 5.9% active; B-score at 10 µM; P21728;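 active = luminescence count or its row- and column-corrected plate score outside the 99.7% band of the plate's sample wells, on either side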
Target sequence (P21728 whole entry, looked up): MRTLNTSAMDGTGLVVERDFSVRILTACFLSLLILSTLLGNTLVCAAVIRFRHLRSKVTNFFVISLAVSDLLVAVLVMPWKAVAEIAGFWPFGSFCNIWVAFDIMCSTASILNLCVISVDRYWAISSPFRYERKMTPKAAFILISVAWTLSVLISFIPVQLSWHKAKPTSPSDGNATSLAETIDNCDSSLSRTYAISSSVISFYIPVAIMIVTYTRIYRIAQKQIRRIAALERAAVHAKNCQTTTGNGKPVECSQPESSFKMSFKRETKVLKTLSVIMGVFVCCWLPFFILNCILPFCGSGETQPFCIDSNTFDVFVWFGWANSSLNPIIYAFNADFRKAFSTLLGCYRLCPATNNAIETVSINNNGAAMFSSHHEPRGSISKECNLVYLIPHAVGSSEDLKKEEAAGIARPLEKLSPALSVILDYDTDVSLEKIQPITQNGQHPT
DAT uptake mod = modulates human dopamine transporter uptake under cocaine; LLC-PK1 hDAT cells, [14C]-dopamine uptake with cocaine IC80; actives deviate in either direction; 110,000 tested, 1.3% active; B-score at 10 µM; Q01959;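 active = Z score or B-score, a plate-position-corrected score, falls beyond the plate's 99.7% confidence bounds, in either direction; inactive = both scores lie inside the 99.7% bounds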
Each line names hits and unclear results; the compound was inactive in the other large screens.

Cc1nnsc1C(=O)Nc1cccc(Cl)c1Cl	none (no result: AP ELISA ortho, WNV protease inh, D1 mod)
Cc1cc(-n2c(C)cc(C(=O)CSc3ncnc4ccccc34)c2C)no1	D1 mod -3.17
Cc1cc(S(=O)(=O)N(Cc2ccccn2)Cc2ccco2)ccc1-n1cnnn1	DAT uptake mod 2.61
COc1ccc(C2=NOC(C)(c3nnc(-c4ccc(Cl)cc4)o3)C2)cc1 (stereo unspecified)	none (no result: AP ELISA ortho, WNV protease inh, D1 mod)
CCOC(=O)C(C)c1ccc2cc(OC)ccc2c1 (stereo unspecified)	DAT uptake mod -4.2 (no result: AP ELISA ortho, WNV protease inh, D1 mod)
CCCc1[nH]n(-c2nc3ccccc3s2)c(=O)c1C=NCCN1CCOCC1	none (no result: AP ELISA ortho)
Cc1ccnc(Nc2nc3ccccc3o2)n1	D1 mod -4.44
N#C/C(=C\c1ccccc1)c1nc2ncccc2[nH]1	none (no result: AP ELISA ortho, WNV protease inh, D1 mod)
Cc1ccc2oc(=O)c3cc(C(=O)N4CCN(c5ncccn5)CC4)sc3c2c1	none (no result: DAT uptake mod)
O=C(CSc1nnc2sc3ccccc3n12)NCc1ccc2c(c1)OCO2	none
O=C(O)C[C@H]1c2cc(C(F)(F)F)ccc2S(=O)(=O)N1Cc1ccccc1	none (no result: AP ELISA ortho, WNV protease inh, D1 mod)
CCCCNC(=O)c1onc(CSc2ccccn2)c1C(=O)NCCCC	none (no result: AP ELISA ortho, WNV protease inh, D1 mod)
O=C(c1ccccc1)c1ccc(CN2C(=O)c3ccccc3C2=O)o1	DAT uptake mod 3.41
COc1ccc2nc(NCc3ccccc3)[nH]c2c1	D1 mod -4.1
Fc1ccc(-c2nnc(-c3ccc(Cl)cc3Cl)o2)cc1	D1 mod -2.9
O=C(OCC(=O)N1CCN(C(=O)c2ccco2)CC1)c1cn(-c2ccccc2)nc1-c1ccccc1	DAT uptake mod 4.4
COc1cc(Br)cc(CN2CCN(C=O)CC2)c1O	none
OC(COc1ccc2c(c1)OCO2)CN1CCc2ccccc2C1 (stereo unspecified)	none
COc1ccc(Nc2ncnc3ccccc23)cc1	none (no result: AP ELISA ortho, WNV protease inh, D1 mod)
CC1CCCN(C(=O)C(C)Sc2nc(-c3ccccc3)cc(C(F)(F)F)n2)C1 (stereo unspecified)	none (no result: AP ELISA ortho, WNV protease inh, D1 mod)
COc1ccc(C2=[N+]([O-])C(C)(C)N(O)C2C)cc1 (stereo unspecified)	none (no result: AP ELISA ortho, WNV protease inh, D1 mod)
Cc1cccc(NC(=O)c2cnc3sccn3c2=O)c1	none (no result: DAT uptake mod)
COc1ccc2nc(NC(=O)CSc3nc4cccnc4n3C)sc2c1	WNV protease inh -6.36 (no result: D1 mod)
CCC(C)(C)n1nnnc1CN(Cc1ccco1)Cc1cc2cc3c(cc2[nH]c1=O)OCO3	none
O=C(Nc1ccccc1Cl)O/N=C/c1ccncc1	none (no result: AP ELISA ortho, WNV protease inh, D1 mod)
CC(C)(C)OC(=O)N1CCN(c2ccc(NC(=O)c3cc4ccccc4oc3=O)cc2)CC1	none (no result: DAT uptake mod)
O=C(CN1CCCC1)N1CCCc2c1c(=O)oc1ccc(OCc3ccccc3)cc21	DAT uptake mod 2.2
COc1ccc(OC)c(-c2cc(C(=O)N3CCc4ccccc4C3)no2)c1	DAT uptake mod 2.9
CC1(C)Oc2ccc3ccc(=O)oc3c2/C(=C/Nc2ccccn2)C1=O	D1 mod -3.6
COc1cccc(-c2nc(CS(=O)(=O)CC(=O)N3CCc4ccccc43)c(C)o2)c1	none (no result: AP ELISA ortho, WNV protease inh, D1 mod)
Cn1c(SCC2CCCCC2)nnc1-c1ccncc1	DAT uptake mod -7.89
COc1cc(NC(=O)c2cc3cccc(OC)c3o2)cc(C(=O)Nc2cccc(C(F)(F)F)c2)c1	none (no result: AP ELISA ortho, WNV protease inh, D1 mod)
COc1ccc(CC(=O)Nc2ccc(-c3nnc(-c4ccccc4)o3)cc2)cc1OC	none
COc1ccccc1N1CCN(c2ccc(-c3ccccc3)nn2)CC1	D1 mod -5.4
C#CCOCCOCCOCCNc1nc(N2CCN(C(=O)[C@H](C)n3cc(CCCN=C(N)N)nn3)CC2)nc(N2CCN(C(=O)[C@H](C)n3cc(CCCN=C(N)N)nn3)CC2)n1	none (no result: AP ELISA ortho, WNV protease inh, D1 mod)
COc1ccc(CC(=O)Nc2cccc(-c3nnc(-c4cccc(C)c4)o3)c2)cc1OC	D1 mod -2.66, DAT uptake mod 3.08
C/C(CC1(O)C(=O)N(Cc2ccccc2)c2ccccc21)=N\O (stereo unspecified)	WNV protease inh -6.41 (no result: AP ELISA ortho, D1 mod)
CC(=O)CCCCn1cnc2c1c(=O)n(C)c(=O)n2C	none (no result: AP ELISA ortho, WNV protease inh, D1 mod)
COC(=O)c1c(NC(C)=O)sc2c1CCCC2	D1 mod 5.5
N#C/C(=C\c1ccc(O)c(O)c1)S(=O)(=O)c1ccccc1	DAT uptake mod -2.62
N#CC1=C(N)C(C#N)(C#N)[C@H](c2ccncc2)[C@H]2CN(C(=O)OCc3ccccc3)CC=C12	DAT uptake mod 2.8 (no result: D1 mod)
O=C(Nc1cc(N2CCOCC2)ncn1)NC1(C(F)(F)F)Oc2ccccc2O1	none (no result: AP ELISA ortho, WNV protease inh, D1 mod)
CCN1CCN(Cc2ccc(NC(=O)c3ccc(C)c(NC(=O)c4csc(-c5ccncc5)n4)c3)cc2C(F)(F)F)CC1	DAT uptake mod 1.82 (no result: AP ELISA ortho, WNV protease inh, D1 mod)
COc1cc2cc(CN(C(=O)Nc3ccccc3)C3CCCC3)c(=O)[nH]c2cc1OC	DAT uptake mod 3.29
Cn1c(-c2ccc(F)cc2)cnc1SCC(=O)N1CCCCC1	D1 mod -4.3
CCCn1c(SCC(=O)Nc2sc(C)c(C)c2C(=O)OC)nc2c1c(=O)n(C)c(=O)n2C	WNV protease inh -3.8 (no result: DAT uptake mod)
O=C(NC1CCCCCC1)c1ccc(S(=O)(=O)NCc2ccco2)cc1	none (no result: AP ELISA ortho, WNV protease inh, D1 mod)
C=CCOC(=O)C1=C(C)Nc2nc3ccccc3n2C1c1ccncc1 (stereo unspecified)	WNV protease inh -3.1
CNc1nc(N(C)C)nc(N(C)C)n1	none (no result: AP ELISA ortho, WNV protease inh, D1 mod)
C/C(=C\c1ccccc1)CN1CCN(c2ccccc2)CC1	none
Cc1ccccc1NC(=S)NC(NC(=O)COc1ccccc1)C(Cl)(Cl)Cl (stereo unspecified)	none (no result: AP ELISA ortho, WNV protease inh, D1 mod)
CSCCC1(C(=O)O)NC(c2ccccc2O)C2C(=O)N(C(C)C)C(=O)C21 (stereo unspecified)	DAT uptake mod -2.55 (no result: D1 mod)
N#CCN1CCN(CC(=O)Nc2cccc3ccccc23)CC1	none (no result: AP ELISA ortho, WNV protease inh, D1 mod)
O=C(c1ccco1)N1CCN(Cc2cccc(F)c2)CC1	none
COc1ccc(OC)c(C2C(C(=O)c3cc4ccccc4o3)=C(O)C(=O)N2c2cc(C)on2)c1 (stereo unspecified)	DAT uptake mod 3.8
CCc1nn(CC(=O)NCCCN2CCCC2=O)c(=O)c2cc3sccc3n12	none
Cc1nnc(NC(=O)c2sc3ccccc3c2Cl)s1	D1 mod -6.4
CCn1c(=S)sc2c(=O)[nH]c(C)nc21	DAT uptake mod -9 (no result: D1 mod)
N#Cc1c(NC(=O)CSc2nnc(-c3ccccc3)o2)sc2c1CCCC2	none (no result: AP ELISA ortho, WNV protease inh, D1 mod)
Cc1ccc2nc(NC(=O)c3cccs3)sc2c1	none
CN1CCN(S(=O)(=O)c2ccc(NC(=O)c3csc4ccccc34)cc2)CC1	D1 mod -1.9
Cc1ccc(-c2cn3c(n2)CCCC3)cc1	none
CN1CC(=O)N2[C@H](c3ccc4c(c3)OCO4)c3[nH]c4ccccc4c3C[C@@H]2C1=O	none (no result: AP ELISA ortho, WNV protease inh, D1 mod)
CN=c1scc(C)n1/N=C/c1ccc(O)cc1	none
CCCCCn1c(N2CCN(c3cccc(Cl)c3)CC2)nc2c1c(=O)[nH]c(=O)n2C	D1 mod 4.9
O=C(COc1ccccc1)NC(NC(=S)Nc1ccccc1O)C(Cl)(Cl)Cl (stereo unspecified)	DAT uptake mod -3.68 (no result: AP ELISA ortho, WNV protease inh, D1 mod)
CCOc1ccc2nc(NC(=O)CN3CCC(n4nnc5cc(F)ccc54)CC3)sc2c1	DAT uptake mod 4.3
CC(C)(C)N=C1NC(=NC(C)(C)C)c2ccccc21	D1 mod -5.3
C=C(C)Cn1c(N2CC(C)CC(C)C2)nc2c1c(=O)[nH]c(=O)n2C (stereo unspecified)	D1 mod 7
